18 molecules from PubChem BioAssay AID1525 (The Scripps Research Institute Molecular Screening Center, 2009) can be followed below.

The list shows a part of the results. Activity calls are given as the source filed them.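 Rule for the calls: active = mean activation over replicates above a set limit taken from the earlier TRPN1 channel primary screen (cut at about 19% in these data); inactive = the rest.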

The assay concerns TRPN1 (NOMPC) [Danio rerio]. As to the kind of experiment: activators of TRPN1 (NOMPC) cation channel – cell-based, HEK293 TRPN1-YFP, Fluo-8 calcium, counter-screen for TRPML3 agonist project (AID 1525).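 Note: 100% = carbachol and 0% = 0.3% DMSO.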 The settings on record: HEK293 zebrafish TRPN1-YFP, Fluo-8 calcium fluorescence; at 3 µM; active compounds read high; scaled: carbachol wells 100%, DMSO wells 0%. In a few lines: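 test system = HEK293 cells expressing zebrafish TRPN1-YFP channel | doses = one 3 µM compound dose per well | times = Fluo-8 loading 1 h at 37 °C, then 30 min room temperature | measured by = kinetic Fluo-8 calcium fluorescence, 125 s total read | read-out = peak-to-basal fluorescence ratio scaled to % activation between controls | repeats = three replicates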
Consider `CCOc1ccc(S(=O)(=O)N2CCCCCC2)c2ccccc12`, for which the activation is -0.72% (inactive). For the molecule `COc1ccccc1N(CC(=O)N1CCCCC1)S(=O)(=O)c1ccccc1`, the activation was 1.91% (inactive).

Take `COc1ccc(-c2noc(CN(C)S(=O)(=O)c3ccc(C)cc3)n2)cc1`: the activation is 5.96% (inactive). The figure for `COc1ccc(N(CCC#N)S(=O)(=O)c2ccc(Cl)cc2)cc1` is 0.61% (inactive). Turning to `COc1ccc(S(=O)(=O)N2CCCC2)c(C)c1C`, the activation is 0.75% (inactive). With `CCN(CC)C(=O)CC1(c2ccccc2OC)CCOC(C(C)C)C1` (stereo not drawn), the activation was -1.47% (inactive). With `O=C(CC(O)(C(F)(F)F)C(F)(F)F)Nc1ccc(Cl)c(Cl)c1`, the activation was 21.3% (active). In the case of `COc1cc(/C=C(\C#N)c2nc3c(s2)CC(C)CC3)ccc1O` (stereo not drawn), the activation is 14% (inactive). Take `O=S(=O)(Nc1ccccc1N1CCOCC1)c1ccc(Cl)s1`: the activation was 0.07% (inactive).

Consider `CC1CCCC(C)N1C(=O)CN1CCN(c2nc(-c3ccc(F)cc3)cs2)CC1` (stereo not drawn), for which the activation was 4.68% (inactive). With `c1ccc2c(C[n+]3csc4ccccc43)cccc2c1`, the activation was -0.03% (inactive). As for `Cc1cccc(C)c1N1CCN(S(=O)(=O)N2CCCCC2)CC1`, the activation was 28.3% (active). On to `CC1=CC(C)(C)N(C(=O)CSc2nnc(-c3ccccc3)o2)c2ccc(C)cc21`, for which the activation was 0.12% (inactive). As to `CCOC(=O)C1=C(NC(=S)NC(=O)c2ccccc2)c2ccccc2CC1(C)C`, the activation is 15.5% (inactive). Take `CC1(C)CCCC2=C1CC1C(=O)N(c3ccccc3)C(=O)C1C2` (stereo not drawn): the activation was -0.48% (inactive). As to `C=C(C)Cn1c(C)cc(C)c(S(=O)(=O)c2ccccc2C)c1=O`, the activation is -3.19% (inactive). As to `CCN(CC)S(=O)(=O)c1ccc2c3c(cccc13)C(=O)S2`, the activation is -0.76% (inactive).

For the molecule `COc1ccc(Cl)cc1N(CC(=O)N1CCCCC1)S(C)(=O)=O`, the activation is 2.78% (inactive).
